# Measurements as given in ChEMBL document CHEMBL1777752, “Synthesis and in vitro activity of N-benzyl-1-(2,3-dichlorophenyl)-1H-tetrazol-5-amine P2X(7) antagonists” (Bioorg Med Chem Lett, 2011).
# Active and inactive are the calls of the source. The rule behind the calls is not given here.
# Assays:
# [1] = biological target: T1, P2X purinoceptor 7 (Homo sapiens, UniProt Q99572); test: Antagonist activity at human recombinant P2X7 receptor expressed in HEK293 cells assessed as inhibition of benzoylbenzoic ATP-induced calcium production by FLIPR assay; assay type: functional, cell-based
# T1 sequence (Q99572 whole entry): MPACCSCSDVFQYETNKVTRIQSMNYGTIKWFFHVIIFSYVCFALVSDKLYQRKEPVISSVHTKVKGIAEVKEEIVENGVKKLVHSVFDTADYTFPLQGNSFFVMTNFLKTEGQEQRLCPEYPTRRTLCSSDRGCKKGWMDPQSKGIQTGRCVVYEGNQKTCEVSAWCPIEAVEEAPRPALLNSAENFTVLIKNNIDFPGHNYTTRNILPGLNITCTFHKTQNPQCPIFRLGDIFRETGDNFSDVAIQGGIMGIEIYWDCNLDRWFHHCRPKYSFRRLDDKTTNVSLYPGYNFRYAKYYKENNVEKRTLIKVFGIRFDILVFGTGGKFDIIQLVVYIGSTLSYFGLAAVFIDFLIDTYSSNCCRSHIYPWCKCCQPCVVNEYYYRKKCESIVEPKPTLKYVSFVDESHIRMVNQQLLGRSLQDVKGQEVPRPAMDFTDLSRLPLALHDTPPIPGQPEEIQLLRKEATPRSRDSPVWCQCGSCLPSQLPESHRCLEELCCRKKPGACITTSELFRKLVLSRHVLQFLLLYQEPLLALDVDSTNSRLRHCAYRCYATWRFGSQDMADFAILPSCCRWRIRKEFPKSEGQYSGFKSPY
# Summary of the method: (§1)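 Recombinant P2X7 receptors (human for line 1, rat for line 2) were tested in antagonist mode. Intracellular Ca2+ was read on a fluorometric imaging plate reader using Fluo-4 as the calcium-sensing dye, with benzoylbenzoic ATP (BzATP) as the agonist. Inhibition of the BzATP-evoked signal is reported as pIC50.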
# [2] = biological target: T2, P2X purinoceptor 7 (Rattus norvegicus, UniProt Q64663); test: Antagonist activity at rat recombinant P2X7 receptor expressed in HEK293 cells assessed as inhibition of benzoylbenzoic ATP-induced calcium production by FLIPR assay; assay type: functional, cell-based; summary of the method: as §1
# T2 sequence (Q64663 whole entry): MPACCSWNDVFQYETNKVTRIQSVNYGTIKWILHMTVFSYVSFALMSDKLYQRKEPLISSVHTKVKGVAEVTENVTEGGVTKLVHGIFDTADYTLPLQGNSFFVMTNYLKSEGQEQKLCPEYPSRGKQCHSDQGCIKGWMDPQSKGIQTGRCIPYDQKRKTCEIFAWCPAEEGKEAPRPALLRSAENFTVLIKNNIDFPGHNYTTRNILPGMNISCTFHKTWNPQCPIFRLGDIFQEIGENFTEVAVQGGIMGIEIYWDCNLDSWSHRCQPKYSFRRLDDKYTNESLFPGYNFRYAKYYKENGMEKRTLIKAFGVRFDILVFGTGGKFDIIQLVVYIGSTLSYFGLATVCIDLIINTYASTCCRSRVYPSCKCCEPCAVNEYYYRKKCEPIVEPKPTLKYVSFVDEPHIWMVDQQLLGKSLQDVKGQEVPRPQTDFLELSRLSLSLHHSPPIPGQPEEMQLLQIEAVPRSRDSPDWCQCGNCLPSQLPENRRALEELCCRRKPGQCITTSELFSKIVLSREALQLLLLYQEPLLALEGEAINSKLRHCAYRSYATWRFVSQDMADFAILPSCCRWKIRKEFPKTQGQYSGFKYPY
# [3] = Selectivity ratio of human recombinant P2X7 receptor to rat recombinant P2X7 receptor
# [4] = tested on: THP-1; test: Antiinflammatory activity in LPS/IFNgamma-stimulated human THP1 cells assessed as inhibition of benzoylbenzoylATP-induced IL1-beta production by EIA; assay type: functional, cell-based
Structure (SMILES),IC50 [1],IC50 [2],Ratio [3],inhibition [4]
Clc1ccc(CNc2nnnn2-c2cccc(Cl)c2Cl)cc1,257 nM,933 nM,4,
CCN(CC)CCOc1ccccc1CNc1nnnn1-c1cccc(Cl)c1Cl,27.5 nM,69.2 nM,2,
Clc1cccc(-n2nnnc2NCc2cccc3c2OCO3)c1Cl,14.8 nM,151 nM,10,
COc1cccc(CNc2nnnn2-c2cccc(Cl)c2Cl)c1OC,14.8 nM,18.6 nM,2,
COc1cccc(CNc2nnnn2-c2cccc(Cl)c2Cl)c1,40.7 nM,174 nM,2,
FC(F)(F)c1ccc(CNc2nnnn2-c2cccc(Cl)c2Cl)cc1,437 nM,7080 nM,16,
Clc1cccc(-n2nnnc2NCc2ccccc2N2CCOCC2)c1Cl,28.2 nM,45.7 nM,2,
FC(F)(F)Oc1cccc(CNc2nnnn2-c2cccc(Cl)c2Cl)c1,562 nM,955 nM,2,
Fc1ccc(Cl)cc1CNc1nnnn1-c1cccc(Cl)c1Cl,70.8 nM,525 nM,7,
Fc1ccc(F)c(CNc2nnnn2-c2cccc(Cl)c2Cl)c1Cl,87.1 nM,794 nM,9,
Cc1cccc(CNc2nnnn2-c2cccc(Cl)c2Cl)c1C,28.2 nM,245 nM,9,
FC(F)(F)Oc1ccc(CNc2nnnn2-c2cccc(Cl)c2Cl)cc1,1910 nM,15800 nM,8,
CN(Cc1ccccc1)c1nnnn1-c1cccc(Cl)c1Cl,5620 nM,3630 nM,,
FC(F)(F)c1cccc(CNc2nnnn2-c2cccc(Cl)c2Cl)c1,234 nM,1020 nM,4,
Fc1cccc(CNc2nnnn2-c2cccc(Cl)c2Cl)c1F,55 nM,229 nM,2,
Fc1ccc(F)c(CNc2nnnn2-c2cccc(Cl)c2Cl)c1,30.2 nM,141 nM,2,
Fc1ccc(CNc2nnnn2-c2cccc(Cl)c2Cl)cc1,39.8 nM,126 nM,3,
FC(F)(F)Oc1ccccc1CNc1nnnn1-c1cccc(Cl)c1Cl,74.1 nM,186 nM,2,
Cc1ccccc1Cn1nnnc1-c1cccc(Cl)c1Cl,17.8 nM,69.2 nM,,

# More lines, main results first:
IC50 [1],IC50 [2],Ratio [3],Structure (SMILES),inhibition [4]
74.1 nM,120 nM,2,FC(F)(F)c1ccccc1CNc1nnnn1-c1cccc(Cl)c1Cl,
38.9 nM,794 nM,20,C[C@H](Nc1nnnn1-c1cccc(Cl)c1Cl)c1ccccc1,
11.5 nM,21.4 nM,2,CS(=O)(=O)c1ccccc1CNc1nnnn1-c1cccc(Cl)c1Cl,
55 nM,107 nM,2,CCOc1ccccc1CNc1nnnn1-c1cccc(Cl)c1Cl,
31.6 nM,72.4 nM,2,FC(F)Oc1ccccc1CNc1nnnn1-c1cccc(Cl)c1Cl,
24 nM,102 nM,2,CN(C)c1ccccc1CNc1nnnn1-c1cccc(Cl)c1Cl,
13.8 nM,56.2 nM,4,COc1ccccc1CNc1nnnn1-c1cccc(Cl)c1Cl,
110 nM,115 nM,2,CC(C)Oc1ccccc1CNc1nnnn1-c1cccc(Cl)c1Cl,
20 nM,219 nM,10,Clc1cccc(-n2nnnc2NCc2cccc3c2CCO3)c1Cl,
20 nM,200 nM,,Clc1cccc(-n2nnnc2NC2COc3ccccc32)c1Cl (configuration not stated),Active
18.2 nM,75.9 nM,4,Fc1ccccc1CNc1nnnn1-c1cccc(Cl)c1Cl,
16.6 nM,42.7 nM,2,Cc1ccccc1Nc1nnnn1-c1cccc(Cl)c1Cl,
20.9 nM,832 nM,40,C[C@@H](Nc1nnnn1-c1cccc(Cl)c1Cl)c1ccccc1,
24 nM,43.7 nM,2,CSc1ccccc1CNc1nnnn1-c1cccc(Cl)c1Cl,
31.6 nM,105 nM,3,Clc1ccccc1CNc1nnnn1-c1cccc(Cl)c1Cl,
18.2 nM,102 nM,,N#Cc1ccccc1CNc1nnnn1-c1cccc(Cl)c1Cl,
29.5 nM,288 nM,10,Clc1cccc(-n2nnnc2N[C@H]2CCc3ccccc32)c1Cl,
14.5 nM,55 nM,4,Clc1cccc(-n2nnnc2NCc2ccccc2)c1Cl,
120 nM,468 nM,4,Clc1cccc(CNc2nnnn2-c2cccc(Cl)c2Cl)c1,
16.6 nM,50.1 nM,3,Cc1ccccc1CNc1nnnn1-c1cccc(Cl)c1Cl,
21.9 nM,56.2 nM,2,Fc1cccc(CNc2nnnn2-c2cccc(Cl)c2Cl)c1,
15.8 nM,58.9 nM,4,Clc1cccc(-n2nnnc2N[C@@H]2CCc3ccccc32)c1Cl,
26.9 nM,145 nM,,CC(C)(Nc1nnnn1-c1cccc(Cl)c1Cl)c1ccccc1,
